Assay results from the EternaBench riboswitch data.

Tested on: MS2 coat protein
Assay: apparent Kd, MS2 coat protein; higher = weaker binding; RNA-MaP array; FMN 200 µM where present
Summary of the method: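 Designs were transcribed by stalled E. coli RNA polymerase on Illumina sequencing-chip clusters. They were titrated with SNAP-549-labelled MS2 coat protein from 0.7 or 1.5 nM, doubling to 3 µM, in 100 mM Tris-HCl pH 7.5, 80 mM KCl, 4 mM MgCl2, BSA, DTT, yeast tRNA and Tween-20, without and then with constant ligand. The apparent Kd is the median of filtered per-cluster fits after normalisation of green signal to red-channel RNA signal and control-cluster median Fmax.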

[1] = designed as: OFF switch for flavin mononucleotide, no ligand
[2] = ligand present: flavin mononucleotide, designed as: OFF switch for flavin mononucleotide
[3] = designed as: ON switch for flavin mononucleotide, no ligand
[4] = ligand present: flavin mononucleotide, designed as: ON switch for flavin mononucleotide

Row | Sequence | apparent Kd [1] [nM] | apparent Kd [2] [nM] | apparent Kd [3] [nM] | apparent Kd [4] [nM]
1 | UCGCUGCGAGGAUAUACGUUCGCGCGCUUUCGUUUGCGCGUACAUGAGGAUCACCCAUGUAGAAGGCGCGCUGC | 16.4 | 15.5 |  | 
2 | AUGAGUAAAGCAGGAUAUCUAUUGUCUCUGUAACAUGAGGAUCACCCAUGUAGAGAAGGGCUAAGUCUUACUCUUCGGAGUUGA | 14.2 | 13.7 |  | 
3 | ACGAGGGUUACAGGAUAUGAAGCUAAAACGGCGUUAGAAGGGUAUACAGAGUUACAUGAGGAUCACCCAUGUUGUGACUUCGAA | 33.6 | 41 |  | 
4 | GUCAUGUUAGGAUAUCUAACAUGUGACUUCGGUCACUGUCCAGAGAAGGAACAUGAGGAUCACCCAUGUUGGAC | 14.7 | 15.9 |  | 
5 | GAGUGGAAGGCCGCUACAUGAGGAUCACCCAUGUGCUAAGCACAGGAUAUCGCGCGGGCCCGGCGCGAGAAGGGUGACGGCCUU |  |  | 1010 | 272
6 | GUCAGCUCGUGAGGAUAUACAUGUGCUGGAGACAGCACUAAAGUUUUCACAUGAGGAUCACCCAUGUAGAAGGCACGAGCUGAU | 15.4 | 36 |  | 
7 | AGGUCAACCACAGGAUAUGGCUAGCAUAGCUAGCCAGAAGGGUGGUCAUUUCCAUGUAAAUACAUGAGGAUCACCCAUGUAUCC |  |  | 126 | 41.1
8 | AUCAGCUCGUCAGGAUAUACGUCACUGCGUCAGCUGUGUGGUAAGAUCACAUGAGGAUCACCCAUGUAGAAGGGACGAGCUGAU | 15.3 | 295 |  | 
9 | GCCCGGCAUACAUGAGGAUCACCCAUGUCAGAAAGGGUAAUCAGAAGGUACUAUUAGAGAAAGAGUAAGGAUAUGAAGCCGGGC |  |  | 599 | 134
10 | AUCGGGAGAGGAUAUACAUGAGGAUCACCCAUGUUGGGAACAUCGGUUUGUUAGUUUCGUAGAAGGCUCGGGCG | 45.5 | 59.6 |  | 
11 | AAAUAAAUGACUCAGGAUAUAUCAUAGAAUACAUGAGGAUCACCCAUGUUUUAAUAACAUGUUUGGUAGAAGGGAGUCAAUAAAU |  |  | 80.4 | 29.3
12 | CCAGCGUGUGUGAGGAUAUGCUGGUCCUUGGAUCAGCAGAAGGCACAUGAGGAUCACCCAUGUGAGAGCGUUGG | 19.6 | 86.1 |  | 
13 | AAGCUCGUGUGAGGAUAUGCCGCCGUUUCGGCUGCAGAAGGUGCUACGUUACAUGAGGAUCACCCAUGUCUCUGUUGUUUCGUA |  |  | 42.6 | 49.7
14 | ACGAGACUCGUGAGGAUAUCGUGUUGUAAGCAGAUCGAGAAGGCACAUGAGGAUCACCCAUGUUUACUGCCACA | 17 | 21.9 |  | 
15 | UGGUACUAGGGAGGAUAUGGGAAGAUACAUGAGGAUCACCCAUGUUUAAGAAUGCCGAGAGCCAACUAGAAGGCCCUAGUACCU |  |  | 120 | 16.7
16 | UGUCGGACCAGAGGAUAUUACAUGAGGAUCACCCAUGUAUGAACCAAUAGCUGGAAACAGCAAUGUAAGAAGGCUGCUCCGACA | 9.74 | 105 |  | 
17 | UGACGGAGCUGAGGAUAUAUACAUGAGGAUCACCCAUGUAAGCUCCAGGAAACUGGAGCAAAUGUAUAGAAGGCAGCUCCGUCA | 30.3 | 48 |  | 
18 | GUCAUGUCAGGAUAUGCUUAUGGUGGGUGCUCAGACAUGAUGCAGAAGGGACAUGAGGAUCACCCAUGUACUGU | 35.8 | 60.9 |  | 
19 | AGCUGCAAUCAGAAGGAGUAGGGUACAUGAGGAUCACCCAUGUCCGAUGCUAGGAUAUGAAAGCAGACCCGUGGUACCAAUCCC |  |  | 33.5 | 7.39
20 | AGGAGGUUAGGAUAUGCUGCUCGUCACUUGCGUGAUGAGUAGCAGAAGGAACAUGAGGAUCACCCAUGUAAAGA | 29.7 | 35.1 |  | 
21 | GGACGUCUCAUUAACAUGAGGAUCACCCAUGUCGAAAGACAUGAGGAUAUGGAUCCUAAUUGGAUCCAGAAGGCAUGGACGUCC |  |  | 98 | 582
22 | CCAUAAAAGAUCCAAAAUUACAACAUGAGGAUCACCCAUGUGCAGGAUAUCGUGAAAGUAAAAUACGAGAAGGGCAAAAACUGC | 440 | 454 |  | 
23 | ACGUGUCGUGUAGGAUAUGACACAGGAAACUGGUCAGAAGGACAUGAGGAUCACCCAUGUAGAGUGUGUUAGGAUGACGUAUGC | 51.9 | 199 |  | 
24 | AAGCCUAAUGAGAAGGUGUGUAUAAAUUAUAUACAAGGAUAUCGGUCGAGCGUGUUGACAUGAGGAUCACCCAUGUUGAGGCUU |  |  | 10.3 | 6.22
25 | ACCAGUGACACAGGAUAUCCGUGCAUGUAGCACGGAGAAGGGUGUUCCAAUCAACUCACAUGAGGAUCACCCAUGUGCUACUUG |  |  | 176 | 59.8
26 | ACGGCUUAGUCAGGAUAUACAAGAUUGUGAGACUACAUGAGGAUCACCCAUGUAGAAGGGACUAAUCGUCUGAACAUUGCUUUC | 7.58 | 22.1 |  | 
27 | UAAUGUAUAUAGGAUAUCUAGCUGGAUACAGCUAGAGAAGGAUGUACAUGAGGAUCACCCAUGUAAAUCGAUCA | 23.2 | 55.7 |  | 
28 | AAGAUGUUAGGAUAUCGAAGGUUGUGGCAGGCGGGAAUUUGCGAGAAGGAACAUGAGGAUCACCCAUGUGAAAU | 22.3 | 21.8 |  | 

Row | Sequence | apparent Kd [1] [nM] | apparent Kd [2] [nM] | apparent Kd [3] [nM] | apparent Kd [4] [nM]
29 | CCAGCGAGUGUGAGGAUAUGCUGGUCCUUGGAUCAGCAGAAGGCACAUGAGGAUCACCCAUGUGAGGACGUUGG | 28.2 | 248 |  | 
30 | AAACCACAUGAGGAUCACCCAUGUGAUAAAAGCAUAGGAUAUCUGGAUGUGAGAGGCGGCAGAGAAGGAUGCACGC |  |  | 61.5 | 53.9
31 | GUGGUCUCCGCAGGAUAUGGCUCGGGCACGACACCAGAAGGGCGGACAUGAGGAUCACCCAUGUUCGCGGGUGGGUCCUAAGGA | 6.39 | 7.49 |  | 
32 | GAGAAGAGUAUAGGAUAUUAAGAAACAUGAGGAUCACCCAUGUAGUGAGUGUGAGAAGGGUAGGAGGUGGUAGGAGGAUCCAGG |  |  | 22.3 | 16.4
33 | AGAUUUUUACAUGAGGAUCACCCAUGUUAAUAGGUGUUUGUCAGAAGGCAUUAUGAGAGAAUUAAUGAGGAUAUGAAGUUUCAU |  |  | 40.4 | 27.8
34 | AUUGUGUUAGGAUAUGCUUAUGCUGGGUAGUCCAGUAUGGAGUAGAAGGGACAUGAGGAUCACCCAUGUGCUCA | 20.9 | 21.2 |  | 
35 | UGGGUAAAUGUAGGAUAUCCAUAUUAAUAAUAUGGAGAAGGACAUGAGGAUCACCCAUGUACAGGGAAUUACCCAUUUCCUCUC | 80.1 | 287 |  | 
36 | GCACUGACAGGAUAUACAUGAGGAUCACCCAUGUGACCCUUAUAGUACUCGCGUACUGGUAGAAGGGUCUGUGC | 78.8 | 558 |  | 
37 | UGCUAGAACCUAGGAUAUCCUAGGUUGGUGGUGCUUGGUGACCGGACAUGAGGAUCACCCAUGUAGGAGAAGGAGGUUGCUAAG | 37.8 | 41.2 |  | 
38 | AUACCACGAGGAUAUCGUCUAUAUUACAUGAGGAUCACCCAUGUUAUAUUUGUAAUGUUUCGAGAAGGCGUGUUUU | 15.3 | 13.3 |  | 
39 | GGCGCCCGGGCGGAGUCCCACACACAUGAGGAUCACCCAUGUAGAAGGCGCUGCCGCAAGGUCAGCGAGGAUAUACAUUAAGGA | 14.8 | 45.8 |  | 
40 | GUGUACGGAGGAUAUAUGUGGGCAGGCUGACCUGCAGCUUCACAUGAGGAUCACCCAUGUAGAAGGCUGUGCAC | 22.2 | 92.9 |  | 
41 | UUAUGAUUAAGAGGAUAUAUACAACAUGAGGAUCACCCAUGUACCCAUGUAGUAGAAGGCUUAUUUUUAUAUAAUAAUAUAAUU |  |  | 143 | 47.6
42 | GCCAGGGAUUCAGGAUAUAUUAGCCGAGGCCGCGUAGAAGGGAAAUCCUGACAUGAGGAUCACCCAUGUCGACCCGCCUUCCUC |  |  | 28.5 | 29.2
43 | GUAGCUAGUACAGGAUAUUAGUGCGUGUAGUAUUGAGAAGGGUACAUGAGGAUCACCCAUGUGAUCAAUCACUGUUAAGGUUGC | 221 | 177 |  | 
44 | GGGAGUGGAGGGAAUAACAUGAGGAUCACCCAUGUAUGGGAGAGAAGGCAGGUCGGAGGGCGGUCUGAGGAUAUUUAGACUCCU |  |  | 8.96 | 7.43
45 | GGAUGACAAAGUCAUCCAAUUCGAACAUGAGGAUCACCCAUGUAGGAUAUGGUACUCAAAGAGUACCAGAAGGACAUGUGCUUU | 38.1 | 145 |  | 
46 | GACCUAUAGGUAGGAUAUCAUUGCGAUUAGCUAUGAGAAGGACCACAUGAGGAUCACCCAUGUCCUCUAAUUAGCCAUUUGGUC | 380 | 1040 |  | 
47 | UUUUAGUCAGGAUAUCGUUAAUUUAAUUGUUUGUAUUAGUUCGAGAAGGGACAUGAGGAUCACCCAUGUAUUUU | 33.5 | 43 |  | 
48 | AUAUAGUCAGGAUAUCGAAGUGAGUGUUGGUGGGUAAGGUACGAGAAGGGACAUGAGGAUCACCCAUGUAGGAA | 59.7 | 44.1 |  | 
49 | CACGUCCACACAGGAUAUGCUGGACUUUGUCCAGCAGAAGGGUGAAAACAUGAGGAUCACCCAUGUAGGACGUGUAUAUUUAAU |  |  | 488 | 43
50 | AUUUCGUUAUCAGGAUAUGGACAGGCCUGUCCGUAUUGAGACAGUAACAUGAGGAUCACCCAUGUCCAGAAGGGAUCGAAGUAU | 57 | 46.7 |  | 
51 | ACGGCAGUCGAAGGAUAUGGUUACAUGAGGAUCACCCAUGUCUAGGGUCUAAUUAGGUAUAAUUACCAGAAGGUCGAAGGCCUA | 90.5 | 123 |  | 
52 | UAAUCUCAGAUAGGAUAUAUAGGAUAACUUAAGACCGAACAUGAGGAUCACCCAUGUGAUUAUUCGUAGAAGGAUCAAUGACCC |  |  | 119 | 119
53 | UCGCUGCGAGGAUAUACAUGAGGAUCACCCAUGUACGGGUCCGGGUUUGAGUUGAUGAGUAGAAGGCGCAGUGA | 94.7 | 86.1 |  | 
54 | GGGUACAUCGGAGGAUAUCAUGUAAAUACAUGAGGAUCACCCAUGUUGAUGGAGACAUCGGAGAUUGAGAAGGCCGAUGUACCG |  |  | 41.9 | 6.03
55 | AGGUGUAGAGGAUAUUUAUUCUUCCACAUGAGGAUCACCCAUGUCCCGGUCACCAGGGACGGAGAAGGCUACACCA | 77 | 88.3 |  | 
